ChEMBL document CHEMBL4513216, “Probing the Open Global Health Chemical Diversity Library for Multistage-Active Starting Points for Next-Generation Antimalarials” (ACS Infect Dis, 2020)

Experiment: Toxicity liver stage against HepG2, at 10uM
Assay type: cell-based
Design: test concentration 10 uM, cell line HepG2-A16-CD81EGFP
Settings: human, HepG2-A16-CD81EGFP cells; read-out: INHIBITION
Outline: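 Uninfected HepG2-A16-CD81EGFP cells, 3 × 10^3 per well, 1536-well, plated on prespotted compound at 10 μM final, parasite-free screening media added to match infected plates; puromycin 10 μM positive, DMSO 0.5% negative; run in parallel with 48 h PbLuc assay at 37 °C, 5% CO2; viability by CellTiter-Glo luminescence, normalized to controls.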

COCC(=O)N1CCN(C)CC(Cc2cc(N(C)C)ncn2)C1 (stereo unspecified)
cytotoxicity at 10 µM: -1.79%

CN(C)Cc1cc(C2CCN(C(=O)C3CCCNC3)CC2)nn1C (stereo unspecified)
cytotoxicity at 10 µM: -8.67%

O=C(NCCNc1ccc(C(F)(F)F)cn1)c1ccc(Cl)cc1F
cytotoxicity at 10 µM: -1.99%

NC1(c2nc(C(F)(F)F)cc(=O)[nH]2)CCCC1
cytotoxicity at 10 µM: 19.1%

CN(C)[C@H]1CCCCN(Cc2cnc(NCc3ccccc3)nc2)C1
cytotoxicity at 10 µM: 0.166%

COc1cc2nc(C)n(CC(=O)NCCC(C)C)c(=O)c2cc1OC
cytotoxicity at 10 µM: -3.79%

CC(c1ncc(-c2ccccc2)o1)N1CCN(C(=O)C(C)(C)C)CC1 (stereo unspecified)
cytotoxicity at 10 µM: 17.4%

CCCN1CCCN(C(=O)c2oc(C)nc2C)CC1
cytotoxicity at 10 µM: 24.3%

Cc1cc(C(F)F)nn1C(C)C(=O)NCc1ncc[nH]1 (stereo unspecified)
cytotoxicity at 10 µM: 5.46%

COc1ncnc2c1CCN(c1cc(C(F)(F)F)ncn1)CC2
cytotoxicity at 10 µM: -1.42%

Cn1cc(C(=O)N2CCOc3cc(F)ccc32)ccc1=O
cytotoxicity at 10 µM: -2.55%

CC(C)c1cc(C(=O)N(C)C(C)c2nccs2)no1 (stereo unspecified)
cytotoxicity at 10 µM: -9.15%

O=C(CC1CC1)N1CCC2(CC1)CN(Cc1cccnc1)C(=O)CO2
cytotoxicity at 10 µM: 3.59%

Cc1cccc(C(C)CNC(=O)N2CCOCC3(CCOCC3)C2)c1 (stereo unspecified)
cytotoxicity at 10 µM: 8.84%

CCc1cc(CN(C)C(=O)C2CC(=O)N(c3cccc(O)c3)C2)on1 (stereo unspecified)
cytotoxicity at 10 µM: -1.72%

Cn1cc(CCC(=O)N2C[C@H]3CC[C@@H](C2)N(Cc2ccccn2)C3)cn1
cytotoxicity at 10 µM: -1.95%

COCCCNC(=O)CN1CCCC1c1c(C)nn(C)c1Cl (stereo unspecified)
cytotoxicity at 10 µM: 6.69%

OC(COCc1cccs1)Cn1cc(Br)cn1 (stereo unspecified)
cytotoxicity at 10 µM: 1.91%

CC(=O)N1CC[C@@H]2O[C@H](C(=O)Nc3nc(C)cs3)C[C@@H]21
cytotoxicity at 10 µM: 4.62%

O=C1CCC(C(=O)N2CCOC(Cc3ccccc3Cl)C2)=NN1 (stereo unspecified)
cytotoxicity at 10 µM: -0.108%

Cc1nc(CNC2(C(=O)OC(C)(C)C)CCCC2)oc1C
cytotoxicity at 10 µM: -0.457%

c1cnn(CC2CCCN2c2ncnc3c2CCC3)c1 (stereo unspecified)
cytotoxicity at 10 µM: 41.2%

COc1cc(CN(C)CCc2ccncc2)c(SC)cc1OC
cytotoxicity at 10 µM: -2.92%

CCCN1CCCC2(CCN(Cc3cncn3C3CCCCC3)C2)C1=O (stereo unspecified)
cytotoxicity at 10 µM: 5.89%

CC(C)C(=O)Nc1ccc(Oc2ccc3c(c2)OCO3)nc1
cytotoxicity at 10 µM: -12.4%

CC(C)c1noc(-c2ccc(NCC3CCCOC3)nc2)n1 (stereo unspecified)
cytotoxicity at 10 µM: -2.26%

CNC(=O)C1CCCN(c2nc3c(-c4ccccc4)csc3c(=O)[nH]2)C1 (stereo unspecified)
cytotoxicity at 10 µM: -1.03%

O=C(Cn1ncc2c(c1=O)CCCCC2)Nc1cccc2[nH]ccc12
cytotoxicity at 10 µM: 0.417%

CCN1CCC(CNC(=O)C(c2ccccc2F)N(C)C)(N(C)C)CC1 (stereo unspecified)
cytotoxicity at 10 µM: -1.7%

CNC(=O)c1ccc(-c2ccccc2)n1C
cytotoxicity at 10 µM: -1.6%

COc1ccc(C2=NOC(CC#N)C2)cc1 (stereo unspecified)
cytotoxicity at 10 µM: 1.52%

Cc1n[nH]c(C2CN(CC(=O)NCCc3ccc(F)cc3)CCO2)n1 (stereo unspecified)
cytotoxicity at 10 µM: -8.13%

CCC(C)(O)CNC(=O)Nc1ccc(C)cc1Br (stereo unspecified)
cytotoxicity at 10 µM: -9.95%

O=C(O)C(c1ccc2[nH]ccc2c1)N1CCOCC1 (stereo unspecified)
cytotoxicity at 10 µM: 13.1%

CC(C)CN1CC(C(=O)NCCc2ccc(OC(F)F)cc2)CC1=O (stereo unspecified)
cytotoxicity at 10 µM: 5.04%

COCCN1C(=O)CCC12CCC(NC(=O)c1cc(C)on1)CC2 (stereo unspecified)
cytotoxicity at 10 µM: 3.94%

CC(NC(=O)NCCCn1cncn1)c1ccc2c(c1)OCCO2 (stereo unspecified)
cytotoxicity at 10 µM: -6.85%

c1ccc2oc(CCCN3CCc4cncnc4C3)nc2c1
cytotoxicity at 10 µM: -14.6%

COC(=O)[C@H](C)NC(=O)c1nc(C2CC2)n(-c2ccccc2Cl)n1
cytotoxicity at 10 µM: -1.76%

c1ccc2c(NCC3(N4CCOCC4)CCSC3)ncnc2c1 (stereo unspecified)
cytotoxicity at 10 µM: 57%

CC(C)CC(NS(C)(=O)=O)C(=O)N(C)Cc1nnc2n1CCC2 (stereo unspecified)
cytotoxicity at 10 µM: -4.22%

COc1cc(NC(=O)c2ccc(CN3CC[C@H](O)C3)cc2)cc(OC)c1
cytotoxicity at 10 µM: 10.5%

CC1CN(CCOc2ccccc2C#N)CCN1Cc1nccn1C (stereo unspecified)
cytotoxicity at 10 µM: -10.8%

CSCCCN1CCn2nc(CNC(C)=O)cc2C1
cytotoxicity at 10 µM: -13.6%

Cc1ncsc1CCN1CCN(C(=O)c2ccc(=O)[nH]c2)CC1
cytotoxicity at 10 µM: 4.38%

Cc1cc(C)c2cc(CNCc3cccnc3)c3nn(C)c(=O)n3c2c1
cytotoxicity at 10 µM: -6.11%

CCc1ccc(-c2cn(CCSc3ncn[nH]3)nn2)nc1
cytotoxicity at 10 µM: -0.89%

Cc1c(Br)cccc1CSc1nnc(CO)n1C
cytotoxicity at 10 µM: -40.5%

CSc1ccc(NC(=O)Cn2cc(NC(C)=O)cn2)cc1
cytotoxicity at 10 µM: 0.753%

CC(C#N)CN(C)Cc1ccc(Cl)c2cccnc12 (stereo unspecified)
cytotoxicity at 10 µM: -40.4%

O=C(O)c1ccn(COc2c(Cl)cccc2Cl)n1
cytotoxicity at 10 µM: 8.71%

COCCC(=O)N1Cc2cnc(Cc3ccc(OC)cc3)nc2C1
cytotoxicity at 10 µM: -0.641%

Cc1nc(C)n(CCNC(=O)C2(C)CC(c3ccccc3)=NO2)n1 (stereo unspecified)
cytotoxicity at 10 µM: 7.92%

CC1CCCCN1C1CN(c2ccnc(C(=O)NCc3ccco3)c2)C1 (stereo unspecified)
cytotoxicity at 10 µM: 2.29%

CCC(=O)N1CCC2(COCc3cnc(N4CCOCC4)nc32)C1 (stereo unspecified)
cytotoxicity at 10 µM: -66.2%

O=C1NC[C@H]2CN(Cc3ccccn3)CCN12
cytotoxicity at 10 µM: -2.4%

Cc1ccc(CN2CC[C@@H](O)[C@@H]2Cc2ccccc2)o1
cytotoxicity at 10 µM: 1.73%

CC[C@@]1(O)CCN(C(=O)CCc2cnn(C)c2)C[C@H]1O
cytotoxicity at 10 µM: -0.634%

Cc1ccc(CN2CCC3(CC2)C(=O)N(CC(C)C)CCN3C)s1
cytotoxicity at 10 µM: -3.63%

CNS(=O)(=O)c1cc(C(=O)NC2COc3ccccc3C2)ccc1OC (stereo unspecified)
cytotoxicity at 10 µM: 18.9%

O=C1CCC2(CCN(CCSc3ccccc3)CC2)CN1CCCO
cytotoxicity at 10 µM: 2.09%

CN(Cc1nnc(C2CC2)o1)CC1CCCN1c1cccnn1 (stereo unspecified)
cytotoxicity at 10 µM: -6.54%

Cn1cc(C(=O)N2CCCC(Cc3nccs3)C2)cn1 (stereo unspecified)
cytotoxicity at 10 µM: 3.83%

NC(=O)C(CNC(=O)COCC(F)(F)F)Cc1ccc(F)cc1 (stereo unspecified)
cytotoxicity at 10 µM: -5.36%

CC(C)CCN1CCN(C(=O)c2cnccn2)CC1
cytotoxicity at 10 µM: 0.365%

O=C1NC2(CCN(Cc3ccc(F)cc3)CC2)CC1c1ccncc1 (stereo unspecified)
cytotoxicity at 10 µM: 3.16%

CCN1C(=O)CCC12CCN(S(=O)(=O)c1ccc(C#N)cc1)CC2
cytotoxicity at 10 µM: 1.82%

O=C1COC2(CCN(Cc3ccco3)CC2)CN1CCn1cccn1
cytotoxicity at 10 µM: 10.2%

Cc1cc(C)n(-c2cccc(C(=O)Nc3n[nH]c(C4CCCO4)n3)c2)n1 (stereo unspecified)
cytotoxicity at 10 µM: -4.44%

COC(=O)c1ccc(N2CCC(N(C)c3ccccc3)CC2)nn1
cytotoxicity at 10 µM: -4.92%

Cn1cc(C(=O)N2CCC(Cc3nccs3)CC2)cn1
cytotoxicity at 10 µM: 7.63%

O=C(NCc1ccccc1Cn1ccnc1)N1CCOCC1
cytotoxicity at 10 µM: 0.84%

Cc1cc(C)n(CC2CCCN2C(=O)c2ccc(N(C)C)nn2)n1 (stereo unspecified)
cytotoxicity at 10 µM: 1.53%

O[C@@H]1C[C@@H](c2nc(Cc3ccccc3)no2)N(Cc2ncc[nH]2)C1
cytotoxicity at 10 µM: 2.63%

Cc1cc(C2CCCN(C(=O)c3ccc(C)[nH]c3=O)C2)n[nH]1 (stereo unspecified)
cytotoxicity at 10 µM: -5.65%

Cn1cc(CN2CCCC3(COCCN(Cc4c[nH]nn4)C3)C2)cn1 (stereo unspecified)
cytotoxicity at 10 µM: -0.501%

CCCN1CCN(Cc2cccc(OCC(N)=O)c2)[C@H]2CS(=O)(=O)C[C@H]21
cytotoxicity at 10 µM: 2.77%

Cc1cnc2c(c1NCc1ccccn1)c(=O)n(C)c(=O)n2C
cytotoxicity at 10 µM: -4.32%

Cc1nn(C)c(C)c1S(=O)(=O)NCC(C)(O)c1ccc2c(c1)OCO2 (stereo unspecified)
cytotoxicity at 10 µM: 1.77%

Cc1ccc(N2C[C@H]3OCC[C@H]3[C@H](C(=O)NC3CCCC3)C2)nn1
cytotoxicity at 10 µM: -75.6%

CCn1nc(C)c2nc(C(C)C)nc(NCC(C)O)c21 (stereo unspecified)
cytotoxicity at 10 µM: 8.02%

COCCN1CCC2(CC1)CC(N1CCOCC1)c1ccc(C)cc12 (stereo unspecified)
cytotoxicity at 10 µM: -106%

CCn1c(C2CCN(C(=O)c3ccc4cc[nH]c4c3)CC2)n[nH]c1=O
cytotoxicity at 10 µM: -18.5%

CC(C)N(C)S(=O)(=O)N(C)Cc1cnn(C)c1
cytotoxicity at 10 µM: 7.2%

Cc1cnn(CC2CN(Cc3nnc(C(C)C)o3)CCO2)c1 (stereo unspecified)
cytotoxicity at 10 µM: -2.55%

Cc1ncsc1CN1C[C@@H]2CCCO[C@@H]2[C@H](Nc2ccccn2)C1
cytotoxicity at 10 µM: 2.31%

Cc1ccc(F)cc1NC(=O)c1[nH]ncc1Br
cytotoxicity at 10 µM: 15.7%

CC(C)CCn1nc(CNc2ccc(Br)cc2)nc1O
cytotoxicity at 10 µM: 9.84%

CNc1nc(CNC(=O)Nc2cccc(CSC)c2)cs1
cytotoxicity at 10 µM: -3.01%

CN(CCNC(=O)N1CCCC1)C(=O)OC(C)(C)C
cytotoxicity at 10 µM: 3.97%

O=C(CCO)N[C@H]1CN(CC2CCC2)C[C@@H]1c1ccccc1
cytotoxicity at 10 µM: -0.447%

Cc1ccc(CNC(C)(C)c2noc(C(C)(C)C)n2)o1
cytotoxicity at 10 µM: -9.02%

Cc1cnn(CCCNC(=O)NCCC(=O)Nc2ccccc2)c1
cytotoxicity at 10 µM: 2.72%

Cc1cc(C)cc(OCCN(C)Cc2cscn2)c1
cytotoxicity at 10 µM: 6.56%

N#Cc1cccnc1N1CCN(S(=O)(=O)NCc2ccccc2)CC1
cytotoxicity at 10 µM: 6.1%

O=C(COc1coc(CN2CCOCC2)cc1=O)Nc1ccccc1F
cytotoxicity at 10 µM: -10.7%

CCc1nc(C2CCCN2CC(=O)NCCOc2ccccc2)no1 (stereo unspecified)
cytotoxicity at 10 µM: -16.4%

Cc1ccc(CN2CCOC3(CCCN(C(=O)c4ccco4)C3)C2)s1 (stereo unspecified)
cytotoxicity at 10 µM: -10.3%

Cc1ccc(C(=O)N2CC[C@@H]3[C@H]2CCC(=O)N3c2ccccc2)o1
cytotoxicity at 10 µM: -3.89%

Cc1cc(NCCNc2ccc(C#N)cn2)nc(C)n1
cytotoxicity at 10 µM: 4.42%

CC(NC(=O)NCCS(C)(=O)=O)c1ccc2c(c1)CCC(=O)N2 (stereo unspecified)
cytotoxicity at 10 µM: 1.39%

NCc1n[nH]c(-c2ccc(Br)cc2)n1
cytotoxicity at 10 µM: 19.7%

CCOCC(O)CN1CCN(C(=O)Cc2ccc3c(c2)CCC3)CC1 (stereo unspecified)
cytotoxicity at 10 µM: -15.5%

Cc1ccc2c(c1)SCC(=O)N2CC(=O)N1CCC[C@H]1c1nc(C)no1
cytotoxicity at 10 µM: 7.95%

Cc1ncsc1CN1CC[C@H]2OCC[C@@]2(C(=O)N2CCCO2)C1
cytotoxicity at 10 µM: -0.0653%

Cc1ccc(CN2Cc3nnn(C)c3C(COCC(=O)N(C)C)C2)s1 (stereo unspecified)
cytotoxicity at 10 µM: 10.1%

Cc1cc(CN(C)C(=O)c2cccc(CCC(C)(C)O)c2)no1
cytotoxicity at 10 µM: -2.02%

Cc1cnn(CC2CN(CC(=O)N(C)c3nccs3)CCO2)c1 (stereo unspecified)
cytotoxicity at 10 µM: 0.385%

CN(C)CCNC(=O)C1Cc2nc(-c3ccccc3)sc2N1CC1CC1 (stereo unspecified)
cytotoxicity at 10 µM: 5.15%

Cc1nn(CC(C)C)c(N(C)C)c1CNCCC(=O)NC(C)C
cytotoxicity at 10 µM: 7.45%

Cc1nc(-c2ccco2)ccc1C(=O)NCCCN1CCOCC1
cytotoxicity at 10 µM: -4.02%
